# Screens: PubChem, several laboratories
# Rad51 HR inh: Rad51 (human) homologous recombination inhibition | Q06609 | hRad51 DNA strand exchange, fluorescence dequenching | inhibition, % at 10 µM | hit rate 0.085% among 200,000;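 active = inhibition above 40% at the single screening dose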;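 note: 0% = DMSO control wells and 100% = blanks with heterologous ssDNA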
#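 System: human Rad51 nucleoprotein filaments preassembled on unlabelled ssDNA. Reagent: labelled 47-mer dsDNA for strand exchange. Schedule: 30-min compound preincubation and 15-min exchange, both room temperature. Measured by: FRET fluorescence dequenching, excitation 485 nm, emission 520 nm. Read-out: Fluorescence-based percent inhibition, control- and blank-normalised. Benchmarks: plate controls and plate blanks.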
# Wee1 degr inh: human Wee1 degradation inhibition, primary screen. P30291. reporter increase, % at 5 µM. HeLa Luc-Wee1K328M stability, luciferase luminescence; 100% = proteasome inhibitor MG132 effect. hit rate 1.2% among 220,000;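 active = activation above the mean of all tested compounds plus 3 SD, set per screening run, cut at about 8.8% in these data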;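 note: cells exposed to compound for 20 h before luminescence read; 0% = DMSO alone and 100% = MG132 at 30 µM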
# CHOP inh: blocks CHOP induction under ER stress | inhibition, % at 10 µM | hit rate 3.8% among 220,000 | CHO-K1 CHOP-promoter luciferase, tunicamycin-induced, 15-18 h | AID 2732;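 active = compounds that reduced the stress-induced luciferase reporter signal by more than about 70% of percent inhibition, limit read from the data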;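 note: 0% = tunicamycin plus vehicle and 100% = wells without tunicamycin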
# Lmaj promast: Leishmania major promastigote growth inhibition | Leishmania major promastigotes, resazurin fluorescence viability | inhibition, % at 10 µM | hit rate 9% among 200,000;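 note: promastigotes grown with compound for 44 hours at 28 °C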
# PKD1 kinase inh: PKD1 (human) kinase inhibition; hit rate 0.056% among 200,000; Q15139; PKD1 kinase fluorescence polarization assay; inhibition, % (test concentration not listed)
# Arbovirus inh: arbovirus infection inhibition; arbovirus infection cell-based antiviral screen; inhibition, % at 10 µM; hit rate 0.37% among 200,000; AID 1251; in the data active = inhibition above about 30%
# The depositor's hits bear a star; x = not tested or not shown. The list is not random: actives were taken first. Their share in the collection is about 12%. Cut-off read from the data, not from the text of the source, unless noted: active = inhibition above about 50%; inactive = the rest.
SMILES,Rad51 HR inh,Wee1 degr inh,CHOP inh,Lmaj promast,PKD1 kinase inh,Arbovirus inh
O=C(N/N=C/c1ccccn1)c1ccc(NC(=O)c2cccc([N+](=O)[O-])c2)cc1,1,-2,13,25,-6,-2
CC1=NN(c2ccc(C)cc2C)C(=O)C1C(c1cccc(O)c1)C1C(=O)N(c2ccc(C)cc2C)N=C1C (configuration not stated),5,-2,33,56*,-4,3
O=Nc1c(O)n(Cc2ccc(Cl)cc2Cl)c2ccccc12,-4,-1,87*,-6,-10,-31
CCOc1cc(S(=O)(=O)n2cc(-c3ccc(F)cc3)c(N)n2)cc(OCC)c1OCC,-12,-2,74*,33,6,-23
CCOc1ccc(S(=O)(=O)n2cc(-c3ccc(F)cc3)c(N)n2)cc1,1,1,95*,-1,1,-7
CCOC(=O)c1c(NC(=O)Nc2ccc(C)cc2)sc2c1CCN(C)C2,5,10*,-31,x,x,x
Cc1csc(N/N=C/c2ccccn2)n1,29,1,26,95*,-5,-16
Cc1cc2ccccc2n2c(SCC(=O)Nc3ccc(S(=O)(=O)N4CCC(C)CC4)cc3)nnc12,-3,-2,45,24,7,1
CCOC(=O)Cc1csc(NC(=O)CSc2cc(Cl)ccc2Cl)n1,3,0,31,6,-12,2
COc1cccc(-c2csc(N3CCN(C(=S)Nc4ccccc4OC)CC3)n2)c1,-10,-2,12,93*,-16,3
CN(C)CCCN(C(=O)c1ccc(Br)s1)c1nc2cc3c(cc2s1)OCO3,17,-3,-31,75*,1,-9
COc1ccc(C2SCCN2C(=S)Nc2cccc(C(F)(F)F)c2)cc1 (configuration not stated),17,0,54,96*,-5,-15
Cc1cc(OCC(F)(F)C(F)(F)C(F)(F)C(F)(F)C(F)(F)C(F)F)nc(N)n1,5,-1,91*,-6,-3,12
Cc1nn(C(=O)CNS(=O)(=O)c2ccccc2)c(C)c1Sc1ccc(Cl)cc1,2,-1,82*,51*,-12,23
Cc1ccc(C)c(C(=O)CN2C3=NCCCN3c3ccccc32)c1,-10,3,6,78*,-12,10
C#CC1(NC(=O)NCCCC)CCCCC1,x,4,6,-1,11,-1
CCOC(=O)c1c(NC(=O)C2CCCN(S(=O)(=O)c3ccc(C)cc3)C2)sc2c1CCCC2 (configuration not stated),4,-2,31,6,-1,2
CC(C)NC(=O)COc1ccc(S(=O)(=O)N(C)Cc2ccccc2)cc1,0,0,-3,x,x,x
COc1ccc(CC(=O)Nc2nc3ccc(F)cc3s2)cc1S(=O)(=O)N1CCOCC1,-5,-3,25,90*,-9,14
CCOCCCNC(=O)c1ccc(-n2c(=S)[nH]c3ccccc3c2=O)cc1,8,-2,18,-2,4,-6
N#C/C(=C\C=C\c1ccccc1[N+](=O)[O-])C(=O)NC1CCCCC1,6,0,32,91*,-2,-25
CCOC(=O)c1c(NC(=S)Nc2ccccc2)sc2c1CCN(CC)C2,-47,-3,-21,98*,-13,12
COc1ccc(OC)c(S(=O)(=O)N2CCc3ccccc32)c1,2,-2,-13,95*,-7,-1
CCCc1nc(N2CCOCC2)c(C#N)c2c1CCCC2,7,-2,54,-5,-6,9
O=C(CN1CCN(C/C=C/c2ccccc2)CC1)NCc1ccccc1,-8,1,2,63*,8,0
SMILES,Rad51 HR inh,Wee1 degr inh,CHOP inh,Lmaj promast,PKD1 kinase inh,Arbovirus inh
CCN(CC)S(=O)(=O)c1cc(NC(=O)C(C)OC(=O)c2[nH]c(C)c(C(C)=O)c2C)ccc1C (configuration not stated),-1,6,35,95*,-2,-10
COc1ccc(C(=O)NCc2ccc(C)cc2)cc1S(=O)(=O)N1CCCc2ccccc21,1,1,35,99*,-7,-12
COc1ccccc1-c1nc(-c2ccccn2)no1,5,0,59,4,-3,-7
O=C(Cc1ccc(S(=O)(=O)N2CCCC2)s1)Nc1nc2c(s1)CCCC2,-5,-3,-19,85*,-2,9
COc1ccc(C(=O)N2CCOCC2)cc1S(=O)(=O)N1CCCc2ccccc21,-6,-3,-9,0,-1,-2
Cc1nn(-c2ccccn2)c2c1C(=O)CC(C)(C)C2Br (configuration not stated),-18,0,14,x,x,x
COc1ccc(OC)c(S(=O)(=O)N2c3cc(F)ccc3CCC2C)c1 (configuration not stated),-5,-1,7,100*,-2,-2
Cc1nn(CC(=O)Nc2cccnc2)c(C)c1[N+](=O)[O-],2,-1,10,-4,-2,-2
CCOC(=O)CNc1nc(C(C)(C)C)nc2c1nnn2Cc1ccccc1Cl,3,-2,81*,3,1,5
C/C(=N\N=C(/N)c1nonc1N)c1ccc2c(c1)OCO2,-3,-2,-34,x,x,x
COc1cccc(CC2(CO)CCCN(C/C=C/c3ccccc3OC)C2)c1 (configuration not stated),15,0,22,41,7,1
N#C/C(=C\c1cc(Cl)ccc1O)C(=O)NC1CCCCC1,-6,0,64,9,3,-10
Cc1ccc(C)c(-c2[nH]ncc2CN2CCCC(CO)(Cc3ccccc3C)C2)c1 (configuration not stated),x,0,35,73*,0,13
CC(=O)c1cc2c(cc1NC(=O)c1ccccc1C)OCO2,-9,0,-18,-6,-5,-1
COc1ccc2nc(NC(=O)C3=NN(c4ccccc4)C(=O)CC3)sc2c1,-5,-1,-3,-2,-10,48*
Clc1ccc(C2CC(c3ccco3)n3ncnc3N2)cc1Cl (configuration not stated),9,0,18,51*,-11,16
Oc1c(Br)cc(Br)cc1/C=N/c1nc2c(s1)CCCC2,-2,-4,86*,-8,-7,-9
CCc1cccc(Nc2cnn(C34C[C@@H]5C[C@@H](CC(CC(=O)O)(C5)C3)C4)c(=O)c2Cl)c1,4,1,12,-8,-6,13
Nc1c(C(=O)NCC2CCCO2)sc2nc3c(c(-c4ccco4)c12)CC/C3=C\c1ccco1 (configuration not stated),-4,2,-4,1,-3,8
Nn1c(SCC(=O)N2CCCc3ccccc32)nnc1-c1ccccc1,14,-1,21,-4,1,7
COCCNC(=S)N=Nc1c(O)[nH]c2ccc([N+](=O)[O-])cc12,19,0,-29,x,x,x
CC1CC(C)CN(CCCn2c(=S)[nH]c3ccccc3c2=O)C1 (configuration not stated),-3,2,16,89*,-5,7
c1cnn(-c2cncc(-n3cccn3)n2)c1,x,4,2,1,-1,1
